Source: PubChem BioAssay (several laboratories)
UBC9 SUMO inh: blocks human SUMOylation mediated by UBC9; HTRF SUMOylation assay, SAE1/SAE2 + UBC9, in vitro; inhibition, % at 35 µM; hit rate 0.36% among 290,000; AID 2006; in the data active = inhibition above about 50%, passing the limit was not always enough
Target sequence (P63279 whole entry, looked up): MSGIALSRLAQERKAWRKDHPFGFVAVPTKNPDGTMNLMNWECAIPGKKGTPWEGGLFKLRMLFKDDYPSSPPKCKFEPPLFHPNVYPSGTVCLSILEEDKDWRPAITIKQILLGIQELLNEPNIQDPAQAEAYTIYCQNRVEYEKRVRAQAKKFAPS
p-CIP stab down: compounds decreasing mouse p/CIP protein stability; Q05BA5; F442A p/CIP-EGFP cells, EGFP fluorescence, 16 h; decrease of EGFP signal, % at 10 µM; hit rate 0.01% among 290,000; AID 1984;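 active = EGFP signal decrease of at least 30% at 10 µM or well 3 SD below plate mean, unless failing retest; inactive = the rest, including hits failing retest or dose response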
IMP-1 inh: blocks Pseudomonas aeruginosa IMP-1 metallo-beta-lactamase | purified IMP-1, nitrocefin hydrolysis, epi-absorbance fluorescence | inhibition, % at 5.6 µM | hit rate 0.45% among 290,000;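 active = inhibition above the mean plus 3 SD of all compounds in the same screening run, cut at about 4.5% in these data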;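 also: 0% = IMP-1 with DMSO and 100% = DMSO wells lacking enzyme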
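System: purified recombinant IMP-1 beta-lactamase. Medium: Zinc- and detergent-supplemented HEPES buffer, pH 7.1. Compound: one 5.6 µM dose […]. Schedule: 15 min preincubation plus 25 min reaction at 25 °C. Technique: Epi-absorbance fluorescence, 480 nm excitation, 530 nm emission.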
T cell HTS: modulates CD8 T cell binding to vesicles. response (vesicle binding), % at 7 µM. 2C CD8+ T cell-vesicle binding, flow cytometry; active compounds read low. hit rate 0.068% among 330,000;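 active = response, share of CD8 T cells binding vesicles, and their 90th percentile fluorescence all below set limits, cut at about 80% in these data, passing the limit was not always enough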;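 also: values below 100% mean blocked vesicle binding to the CD8+ T cells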
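Also added: QL9-peptide-loaded Drosophila micro-vesicles bearing Ld, ICAM-1 and B7-1; Test system: purified 2C TCR transgenic mouse naive CD8+ T cells; Measured by: cytometric PE anti-B7-1 and Alexa647 anti-CD8 signals after 1% paraformaldehyde fixation; Timing: binding step 1.5 h, 37 °C, antibody labelling 20 min, ice.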
Fh CTSL1 inh: cathepsin L1 inhibition, PFM18AAP counter-screen; recombinant F. hepatica cathepsin L1, Z-Leu-Arg-MCA fluorescence; inhibition, % at 5.96 µM; hit rate 0.49% among 300,000;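 active = inhibition above the mean of all tested compounds plus 3 SD, set per screening campaign, cut at about 17% in these data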;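 also: 0% = plate median of test compound wells and 100% = 1 µM Z-Phe-Ala-diazomethylketone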
VIM-2 inh: blocks Pseudomonas aeruginosa VIM-2 metallo-beta-lactamase; hit rate 0.89% among 290,000; purified VIM-2, nitrocefin hydrolysis, epi-absorbance fluorescence; inhibition, % at 5.6 µM; AID 1527;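 active = inhibition above the mean of all tested compounds plus 3 SD, cutoff set per screening run, cut at about 7.5% in these data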;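 also: red hydrolysis product quenches plate fluorescence so inhibitors raise well fluorescence; 0% = enzyme with DMSO and 100% = DMSO without enzyme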
An asterisk follows results filed as active; i = inactive; . = no result given; ! = not confirmed by another sample. An excerpt weighted towards active compounds, which were near 1.9% of everything screened.

SMILES	UBC9 SUMO inh	p-CIP stab down	IMP-1 inh	T cell HTS	Fh CTSL1 inh	VIM-2 inh
CC1=CN2C(=NC(=O)CC2(C)C(=O)N(CC(=O)NC2CCCC2)Cc2ccc(Cl)cc2)C=C1 (stereo not given)	24.8	3.4	-1.6	190.0	-0.6	-1.5
CN(C)c1cccc2c(S(=O)(=O)N3CCOCC3)cccc12	31.0	-12.2	-3.2	279.2	0.8	-2.6
CN(C)C1(CN=Cc2cc(Cl)cc([N+](=O)[O-])c2O)CCCCC1	14.1	-11.0	5.7*	154.8	1.2	-3.9
Cc1ccc(O)c(Nc2c3ccccc3nc3ccccc23)c1	22.2	-8.8	-2.5	183.7	4.0	9.2*
Cc1ccc(NC(=O)CNCc2ccccc2Cl)cc1S(=O)(=O)N(C)C	16.7	1.2	36.6*	348.3	-9.2	0.1
CCOc1ccc(S(=O)(=O)NN=C(C)c2cccnc2)cc1	.	.	.	789.9	.	.
CCOC(=O)/C(=C\C=C1/Sc2cc(OCC)c(OCC)cc2N1CC)C(C)=O	-0.2	-379.3	4.8*	i	6.4	3.0
CCOC(=O)c1ccc(NC(=S)Nc2ccc3[nH]c(=O)[nH]c3c2)cc1	26.3	-0.7	-1.5	365.8	-1.2	0.9
S=C(Nc1ccc2nsnc2c1)N1CCCCCC1	99.4	-6.3	-3.2	306.0	107.5*	-2.2
N#CCCn1[nH]c(-c2ccccc2)cc1=O	69.4*	3.6	-2.6	290.4	-3.0	-1.6
CCOP(=O)(O)c1ccccc1OCCOc1ccccc1P(=O)(O)OCC	-8.8	1.2	-1.8	296.8	-1.6	-2.7
Cc1cc(NN)nc2ccc(Cl)cc12	3.2	-2.4	-0.8	318.4	-2.4	-0.2
O=C(CNC(=O)C1CCCCC1)OCn1nnc2ccccc2c1=O	-0.1	-8.6	0.9	115.8	55.7*	-0.1
O=C(O)[C@H](Cc1ccccc1)N1C(=O)c2c(Cl)c(Cl)c(Cl)c(Cl)c2C1=O	20.2	-5.7	-1.4	323.2	-2.0	8.5*
CCOC(=O)CN=C/C(C(=O)Nc1nccs1)=C(/C)O	7.7	-1.3	-3.3	228.6	-2.1	-1.3
CCC(=O)Nc1ccc(C(=O)CSc2nnc(-c3ccccc3F)n2C2CC2)cc1	0.4	-3.6	5.5*	216.3	-16.6	1.6
CCOC(=O)CNC(=O)c1cc2c(=O)[nH]c3ccc(C)cc3c2s1	6.4	-0.8	-1.1	158.7	0.3	0.8
N=C1C(c2nc(-c3ccc(Cl)cc3)cs2)=C(O)CN1CCCN1CCOCC1	-1.8	9.6	-2.5	221.2	-0.2	13.9*
O=C(CN1C(=O)NC2(CCCCCC2)C1=O)Nc1ccccc1[N+](=O)[O-]	.	.	.	257.1	.	.
COC(=O)c1ccc(NC(=S)Nc2ccc3ccccc3c2)cc1	-14.5	-8.6	5.2*	267.0	0.5	1.9
O=C(CCc1nnc(CCCc2ccccc2)o1)NC(C1CC1)C1CC1	10.3	-0.6	-2.4	207.5	-2.6	-3.2
Fc1ccccc1N1CCN(C2CCCN(Cc3ccccc3C(F)(F)F)C2)CC1 (stereo not given)	-18.3	-8.6	-2.0	226.9	1.0	-2.3
COC(=O)CCCCCCCC(=O)Nc1nnc(C(F)(F)F)s1	-7.4	-6.7	-0.5	301.2	-1.3	-1.6
CCOC(=O)Nc1ccc2c(c1)N(C(=O)CCN(CC)CC)c1ccccc1S2=O (stereo not given)	4.0	1.4	-0.6	92.8	16.6*	-0.3
CC(C)C[C@H](NC(=O)OC(C)(C)C)c1nnc(SCc2ccccc2)o1	-3.5	3.0	1.8	168.9	22.6*	-1.7
SMILES	UBC9 SUMO inh	p-CIP stab down	IMP-1 inh	T cell HTS	Fh CTSL1 inh	VIM-2 inh
O=C(CCN1C(=O)C2C3CCC(C3)C2C1=O)Nc1cccc(Cl)c1 (stereo not given)	-4.8	1.4	5.9*	394.4	-5.3	2.6
C=CCN(C(=O)Cc1cccs1)c1nc(-c2ccc(S(C)(=O)=O)cc2)cs1	12.0	3.4	5.3*	311.2	-0.7	0.9
O=C(N/N=C/C(Cl)=C/c1ccccc1)c1ccc2c(c1)OCO2	.	.	.	346.0	.	.
CS(=O)(=O)c1ccc(Cl)c(NC(=O)COc2ccc3c(c2)CCC3)c1	.	.	.	60.6	-0.5	.
Fc1cccc(Oc2nc3ccccc3n3cccc23)c1	-20.1	-3.5	-1.8	262.4	64.8*	0.8
CCC(C(=O)N1CCC(C(N)=O)CC1)n1nc(C)n2c(cc3occc32)c1=O (stereo not given)	4.5	0.3	-1.7	254.8	-4.3	-2.0
COCCNC(=O)CCC1CCN(Cc2ccc(-c3ccccc3)cc2)CC1	79.7*	7.2	-1.7	204.5	-1.6	-2.0
